Source: PMC3057461 (Chemistry & biology, 2011)
Like-named read-outs stand apart in the source and are kept apart here.

How the values were obtained:
DnaK-DnaJ complex = DnaK-DnaJ complex (Escherichia coli, UniProt P0A6Y8); experiment: ATPase assay of the DnaK-DnaJ system; type: biochemical; conditions: for effect on stimulatory activity of DnaJ on DnaK ATPase: DnaJ titration
DnaK (wild type) = DnaK (wild type) (Escherichia coli, UniProt P0A6Y8); experiment: Tryptophan fluorescence quench, apparent affinity of myricetin for DnaK; type: binding; conditions: apparent affinity (Kapp), wild type DnaK 3 μM, ATP 1 mM
In short: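 Test compound was added at various concentrations to wild-type DnaK, read at 342 nm (Ex 295 nm) for tryptophan fluorescence quench. Conditions were 5 μM nucleotide-free DnaK alone, 5 μM DnaK with 2 mM ATP, or 3 μM DnaK with 1 mM ATP. Apo-DnaK was eluted from the ATP column with 1 M NaCl. DnaK-free controls were subtracted. Triplicates, ± SEM.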

DnaK K106A = DnaK K106A (Escherichia coli, UniProt P0A6Y8, K106A); experiment: Tryptophan fluorescence quench, DnaK K106A control mutant; type: binding
In short: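 DnaK alanine mutants were used at 3 μM with 1 mM ATP. Test compound was added at various concentrations, and quench of intrinsic tryptophan fluorescence was read at 342 nm (Ex 295 nm). Readings from controls lacking DnaK were subtracted, and apparent affinity was derived from the concentration series.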

DnaK [1] = molecular target: T1, DnaK (Escherichia coli, UniProt P0A6Y8); experiment: Tryptophan fluorescence response of DnaK to ATP binding; conditions: myricetin 100 μM, DnaK 5 μM, ATP 100 μM
In short: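 Apo-DnaK (6 μM) was preincubated with test compound (125 μM) for 1 h at 37 °C. Then 500 μM ATP or buffer (Tris, KCl, MgCl2, pH 7.4) was added as one-fifth of the final volume; these are pre-mix concentrations. Tryptophan emission was scanned from 300–400 nm at 295 nm excitation. Runs were done in triplicate.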

DnaJ = DnaJ (Escherichia coli, UniProt P08622); experiment: Isothermal calorimetry; type: binding; conditions: DnaJ 10 μM; titrations noisy
[2] = molecular target: J domain (residues 2–108) (Escherichia coli, UniProt P08622); experiment: Isothermal calorimetry; type: binding; conditions: truncated J domain residues 2–108
DnaK [3] = molecular target: T1, DnaK; experiment: Intrinsic ATPase activity of DnaK; type: biochemical
In short: (§1)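 ATP turnover was measured for purified E. coli DnaK (His-tag cleaved) in the established ATPase assay, alone or with the stimulating partner named. Results are means of triplicates ± SEM.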

DnaK-GrpE = DnaK-GrpE (Escherichia coli, UniProt P0A6Y8); experiment: GrpE-mediated stimulation of DnaK ATP turnover; type: biochemical
In short: as §1

DnaK [4] = molecular target: T1, DnaK; experiment: Peptide substrate; type: biochemical; conditions: model substrate NRLLLTG
In short: as §1

DnaK-J domain = DnaK-J domain (Escherichia coli, UniProt P0A6Y8); experiment: J domain stimulation of DnaK ATP turnover; type: biochemical
In short: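 For J-domain-stimulated turnover, His-tagged DnaJ J domain (residues 2–108) was purified with an extra gel-filtration step and stored in Tris pH 7.5 with 150 mM KCl and 5 mM MgCl2. It was then run in the established DnaK ATPase assay. Results are means of triplicates ± SEM.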

DnaK-DnaJ-GrpE = DnaK-DnaJ-GrpE (Escherichia coli, UniProt P0A6Y8); experiment: ATPase assay of DnaK-DnaJ in the presence of GrpE; type: biochemical; conditions: saturating GrpE (2 μM); DnaK 0.6 μM, DnaJ 1 μM
In short: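 Purified E. coli DnaK (0.6 μM) and DnaJ (1 μM), with His-tags cleaved, were run in the established ATPase assay with GrpE at 2 μM or a range of GrpE levels. Test compound was given as a dose series, and IC50 was taken from the dose response. Values are means of triplicates ± SEM.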

DnaK-DnaJ = DnaK-DnaJ (Escherichia coli, UniProt P0A6Y8); type: binding
In short: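 Firefly luciferase was partially digested and adsorbed onto microtiter wells. DnaK was added with DnaJ titrated, in the presence or absence of test compound. Bound DnaK was detected with an anti-DnaK antibody. Each point is the mean of triplicates ± SEM.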

DnaK-DnaJ interaction = DnaK-DnaJ interaction (Escherichia coli, UniProt P0A6Y8); experiment: DnaK-DnaJ interaction by FRET; type: binding; conditions: for effect on binding of DnaJ to DnaK: ATP 2 mM
[5] = read-out: IC50 against the DnaK-DnaJ system, DnaK 0.6 μM, DnaJ 1 μM

DnaK-DnaJ complex, sequence (P0A6Y8 whole entry, one chain of several): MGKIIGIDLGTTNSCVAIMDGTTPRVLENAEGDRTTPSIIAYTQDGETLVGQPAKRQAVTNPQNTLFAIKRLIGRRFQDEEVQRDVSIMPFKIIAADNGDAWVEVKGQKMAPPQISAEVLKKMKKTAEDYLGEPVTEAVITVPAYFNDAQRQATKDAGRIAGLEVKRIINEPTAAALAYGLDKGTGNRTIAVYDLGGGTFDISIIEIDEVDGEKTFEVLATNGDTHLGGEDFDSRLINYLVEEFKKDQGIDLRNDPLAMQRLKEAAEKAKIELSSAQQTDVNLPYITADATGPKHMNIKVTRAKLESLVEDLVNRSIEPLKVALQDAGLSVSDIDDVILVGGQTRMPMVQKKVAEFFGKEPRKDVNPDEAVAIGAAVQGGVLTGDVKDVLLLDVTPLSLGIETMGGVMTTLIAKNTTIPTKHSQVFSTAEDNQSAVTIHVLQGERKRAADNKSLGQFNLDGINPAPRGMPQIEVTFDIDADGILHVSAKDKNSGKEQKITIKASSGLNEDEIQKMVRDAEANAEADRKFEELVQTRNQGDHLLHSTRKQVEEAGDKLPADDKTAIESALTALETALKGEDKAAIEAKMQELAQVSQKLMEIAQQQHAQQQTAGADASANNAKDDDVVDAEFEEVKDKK
DnaK-DnaJ interaction, sequence (P0A6Y8 whole entry): as the sequence (P0A6Y8 whole entry, one chain of several) above
T1 sequence (P0A6Y8 whole entry): as the sequence (P0A6Y8 whole entry, one chain of several) above
DnaK-DnaJ, sequence (P0A6Y8 whole entry): as the sequence (P0A6Y8 whole entry, one chain of several) above
J domain (residues 2–108), sequence (P08622 2-108): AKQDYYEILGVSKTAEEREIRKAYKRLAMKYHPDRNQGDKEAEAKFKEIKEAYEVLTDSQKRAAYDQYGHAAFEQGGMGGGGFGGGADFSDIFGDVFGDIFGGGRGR
DnaJ, sequence (P08622 whole entry, the tested form may be a part): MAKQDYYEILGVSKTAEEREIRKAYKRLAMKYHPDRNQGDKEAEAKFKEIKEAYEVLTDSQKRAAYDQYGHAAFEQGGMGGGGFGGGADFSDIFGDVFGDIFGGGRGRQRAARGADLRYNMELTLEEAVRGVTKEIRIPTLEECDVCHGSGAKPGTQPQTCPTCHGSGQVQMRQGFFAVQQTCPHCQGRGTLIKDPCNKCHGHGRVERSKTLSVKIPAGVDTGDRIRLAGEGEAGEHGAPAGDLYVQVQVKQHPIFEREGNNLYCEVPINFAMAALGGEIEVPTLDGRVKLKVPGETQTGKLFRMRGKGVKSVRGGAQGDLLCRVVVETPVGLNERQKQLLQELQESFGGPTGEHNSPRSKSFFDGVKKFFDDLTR
DnaK-J domain, sequence (P0A6Y8 whole entry, the tested form may be a part): as the sequence (P0A6Y8 whole entry, one chain of several) above
DnaK-DnaJ-GrpE, sequence (P0A6Y8 whole entry): as the sequence (P0A6Y8 whole entry, one chain of several) above
DnaK-GrpE, sequence (P0A6Y8 whole entry): as the sequence (P0A6Y8 whole entry, one chain of several) above

## O=C(O[C@@H]1Cc2c(O)cc(O)cc2O[C@@H]1c1ccc(O)c(O)c1)c1cc(O)c(O)c(O)c1 [ECG, epicatechin-3-gallate]
DnaK-DnaJ complex
  IC50: 6 ± 0.9 µM

## COc1cc(OC)c2c(=O)c(O)c(-c3ccc(OC)c(OC)c3)oc2c1 [QTE, quercetin tetramethyl (5,7,3′,4′) ether]
DnaK-DnaJ complex; [5]
  IC50: > 200 µM

## O=c1cc(-c2cc(O)c(O)c(O)c2)oc2cc(O)cc(O)c12 [hieracin]
DnaK-DnaJ complex; [5]
  IC50: 28.2 µM

## O=c1c(O)c(-c2ccc(O)cc2)oc2cc(O)cc(O)c12 [kaempferol]
DnaK-DnaJ complex
  IC50: > 200 µM

## O=c1cc(-c2ccc(O)c(O)c2)oc2cc(O)cc(O)c12 [luteolin]
DnaK-DnaJ complex
  IC50: 9.4 µM

## O=c1c(O)c(-c2cc(O)c(O)c(O)c2)oc2cc(O)cc(O)c12 [myricetin]
DnaK-DnaJ complex
  IC50: 14.5 µM
DnaK-DnaJ complex; DnaK 0.6 μM, DnaJ 1 μM
  inhibition (up to, maximal): up to 75%
DnaK-DnaJ complex; myricetin 50 μM
  effect on stimulatory activity of DnaJ on DnaK ATPase: dramatically weakened
DnaK-DnaJ complex; myricetin 200 μM
  effect on stimulatory activity of DnaJ on DnaK ATPase: completely suppressed
DnaK-DnaJ complex; read-out: percent inhibition
  inhibition at 200 µM: 75%
DnaK (wild type)
  Kd: 55 ± 7 µM
DnaK K106A
  Kd: 43 ± 5 µM
DnaK [1]
  tryptophan fluorescence response to ATP binding: responded normally
DnaJ
  binding to DnaJ by ITC: no apparent affinity
[2]
  binding to J domain by ITC: failed to bind
DnaK [3]
  effect on intrinsic ATPase activity of DnaK: no effect
DnaK-GrpE
  effect on stimulation of DnaK by GrpE: did not influence
DnaK [4]
  effect on peptide-mediated stimulation of ATP turnover: no effect
DnaK-J domain
  effect on J domain stimulatory activity: able to block
DnaK-DnaJ-GrpE
  apparent affinity of myricetin in the presence of DnaJ and GrpE: significantly enhanced
DnaK-DnaJ; 20 μM myricetin
  decrease of maximal amount of bound DnaK: approximately 40%
DnaK-DnaJ; 20 μM myricetin (62 nM without compound)
  amount of DnaJ required to promote DnaK binding to luciferase: 1 µM
DnaK-DnaJ interaction; 25 μM myricetin, Kapp approx. 560 nM without compound
  weakening of Kapp between DnaJ and DnaK: 5.3 fold
DnaK-DnaJ interaction
  effect on binding of DnaJ to DnaK: significantly reduced

## O=c1c(O)c(-c2ccc(O)c(O)c2)oc2cc(O)cc(O)c12 [quercetin]
DnaK-DnaJ complex
  IC50: 27.6 µM
DnaK-DnaJ complex; DnaK 0.6 μM, DnaJ 1 μM
  inhibition (up to, maximal): up to 67%

## COc1cc(O)c2c(=O)c(O)c(-c3ccc(O)c(O)c3)oc2c1 [rhamnetin]
DnaK-DnaJ complex; DnaK 0.6 μM, DnaJ 1 μM
  activity against DnaK-DnaJ: inactive

## (±)-catechin
DnaK-DnaJ interaction
  effect on binding of DnaJ to DnaK: did not inhibit
